Converted amounts (≈) assume the structure as drawn.
Assays:
[1] = Cytotoxicity against human HepG2(2.2.15) cells; assay type: cell-based; conditions: read-out: TC50 (the source's name)
Hepatitis B virus = assay: Antiviral activity against Hepatitis B virus infected in human HepG2.2.15 cells assessed as inhibition of viral DNA replication by semi-quantitative EIA; assay type: functional, organism-based; conditions: HepG2 2.2.15
Method in brief: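 HepG2 2.2.15 cells, derived from hepatoblastoma HepG2 and stably transfected with HBV, were seeded in flat-bottomed tissue culture wells. They received eight consecutive daily doses of compound in RPMI1640 with 2% fetal bovine serum, with lamivudine as the positive control. HBV nucleic acids and proteins were analysed at the end of treatment (day 8).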

[2] = Selectivity index, ratio of TC50 for human HepG2(2.2.15) cells to IC50 for Hepatitis B virus; assay type: toxicity; conditions: read-out: Selectivity Index

IC50 (Hepatitis B virus) | SMILES | CC50 [1] | selectivity ratio [2]
 | Cc1cn([C@@H]2[C@@H](O)[C@H](O)[C@@H](O)CN2C(=O)OC(C)(C)C)c(=O)[nH]c1=O | 1000 µg/mL (≈ 2800 µM) | 
 | Cc1cn([C@H]2[C@@H](O)[C@H](O)[C@@H](O)CN2C(=O)OC(C)(C)C)c(=O)[nH]c1=O | 1000 µg/mL (≈ 2800 µM) | 
 | CC(C)(C)OC(=O)N1C[C@H](O)[C@@H](O)[C@@H](O)[C@@H]1n1cc(F)c(=O)[nH]c1=O | 29 µg/mL (≈ 80.3 µM) | 
247 µg/mL (≈ 675 µM) | CC(C)(C)OC(=O)N1C[C@@H](O)[C@@H](O)[C@H](O)[C@H]1n1cnc2c(N)ncnc21 | 1000 µg/mL (≈ 2730 µM) | 4
 | CC(C)(C)OC(=O)N1C[C@@H](O)[C@@H](O)[C@H](O)[C@@H]1n1cnc2c(N)ncnc21 | 1000 µg/mL (≈ 2730 µM) | 
2.74 µg/mL (≈ 7.58 µM) | CC(C)(C)OC(=O)N1C[C@@H](O)[C@@H](O)[C@H](O)[C@H]1n1cc(F)c(=O)[nH]c1=O | 37 µg/mL (≈ 103 µM) | 13.5
 | CC(C)(C)OC(=O)N1CC(O)[C@@H](O)[C@H](O)[C@H]1n1cnc2c(N)ncnc21 (single isomer, unassigned) | > 1000 µg/mL | 
 | CC(C)(C)OC(=O)N1CC(O)[C@@H](O)[C@H](O)[C@H]1n1ccc(=O)[nH]c1=O (single isomer, unassigned) | > 1000 µg/mL | 
 | CC(C)(C)OC(=O)N1CC(O)[C@@H](O)[C@H](O)[C@H]1n1cc(F)c(=O)[nH]c1=O (single isomer, unassigned) | 192 µg/mL (≈ 533 µM) | 
 | CC(C)(C)OC(=O)N1CC(O)[C@@H](O)[C@H](O)[C@H]1n1ccc(N)nc1=O (single isomer, unassigned) | > 1000 µg/mL | 
93 µg/mL (≈ 260 µM) | Cc1cn([C@@H]2[C@H](O)[C@H](O)C(O)CN2C(=O)OC(C)(C)C)c(=O)[nH]c1=O (single isomer, unassigned) | 430 µg/mL (≈ 1200 µM) | 4.6
33 µg/mL (≈ 92.4 µM) | Cc1cn([C@H]2[C@H](O)[C@H](O)C(O)CN2C(=O)OC(C)(C)C)c(=O)[nH]c1=O (single isomer, unassigned) | 577 µg/mL (≈ 1620 µM) | 17.5
281 µg/mL (≈ 767 µM) | CC(C)(C)OC(=O)N1CC(O)[C@@H](O)[C@@H](O)[C@@H]1n1cnc2c(N)ncnc21 (single isomer, unassigned) | 693 µg/mL (≈ 1890 µM) | 3.6
316 µg/mL (≈ 862 µM) | CC(C)(C)OC(=O)N1C[C@@H](O)C(O)C(O)C1n1cnc2c(N)ncnc21 (single isomer, unassigned) | 1000 µg/mL (≈ 2730 µM) | 3.2
 | Cc1cn([C@@H]2[C@@H](O)[C@H](O)C(O)CN2C(=O)OC(C)(C)C)c(=O)[nH]c1=O (single isomer, unassigned) | > 1000 µg/mL | 
4.51 µg/mL (≈ 19.7 µM) | Nc1ccn([C@@H]2CS[C@H](CO)O2)c(=O)n1 [LAMIVUDINE] | 1000 µg/mL (≈ 4360 µM) | 222
